Test results reported in the RNAGym collection of RNA variant scans (doi:10.1038/s41586-018-0170-7).

B1: tRNA (parent)
chain: GUUCCGUUGGCGUAAUGGUAACGCGUCUCCCUCCUAAGGAGAAGACUGCGGGUUCGAGUCCCGUACGGAACG

Variants of: B1
Assay: yeast fitness, log relative to wild type (ln ratio); higher = fitter; tRNA-Arg(CCU), competitive growth, 37 C, 1 M NaCl
Method in brief: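 BY4742 cells without the chromosomal tRNA-Arg(CCU) gene carried a combinatorial variant library on a HIS3 centromeric plasmid, from two independent transformations. After 4 generations in SC-HIS at 30 °C, pools spent ~6.5 generations (~26.5 h) in SC-HIS 1M NaCl at 37 °C, giving three outputs per input, and 125 bp paired-end Illumina reads counted the variants. Fitness is the natural log of each genotype's generations over the wild type's, with generations taken as OD-scaled log2 output/input frequency weighted by inverse variance across replicates.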

Compared with GUUCCGUUGGCGUAAUGGUAACGCGUCUCCCUCCUAAGGAGACGACUGCGGGUUCGAGUCCCGUAAGGAAUG [A43C C66A C71U], GUUCCUUUGGCGUAAUGGUAACGCGUCUCCCUCCUAAGGAGACGAUUGCGGGUUCGAGUCCCGUAUGGGACG [G6U A43C C46U C66U A69G] is lower in “yeast fitness (ln)” value: -0.117 for the first, -0.261 for the second.

First: AGUCCGUUGGCGUAAUGGUAACGCGUCUCCCUCCUAAGGAGACGAUUGCGGGUUCGAGUCCCGUAUGGAUUG [G1A U2G A43C C46U C66U A70U C71U]
Second: AUUCCAUUGGCGUAAUGGUAACGCGUCUCCCUCCUAAGGAGAAGAUUGCGGGUUCGAGUCCCGUACGGGGCG [G1A G6A C46U A69G A70G]
The “yeast fitness (ln)” value of the first is lower: -0.242 for the first, -0.123 for the second.

Going from GCUCCAUUGGCGUAAUGGUAACGCGUCUCCCUCCUAAGGAGACGAUUGCGGGUUCGAGUCCCGUAAGGAUCG [U2C G6A A43C C46U C66A A70U] to GGUCCUUUGGCGUAAUGGUAACGCGUCUCCCUCCUAAGGAGACGACUGCGGGUUCGAGUCCCGUAUGGAUUG [U2G G6U A43C C66U A70U C71U], the “yeast fitness (ln)” value falls from -0.0148 to -0.464.

Compared with GGUCCAUUGGCGUAAUGGUAACGCGUUUCCCUCCUAAGGAGAAGAUUGCGGGUUCGAGUCCCGUAAGGAAUG [U2G G6A C27U C46U C66A C71U], GUUCCGUUGGCGUAAUGGUAACGCGUUUCCCUCCUAAGGAGAAGACUGCGGGUUCGAGUCCCGUAAGGAGCG [C27U C66A A70G] is higher in “yeast fitness (ln)” value: -0.213 for the first, -0.0873 for the second.

First: GGUCCUUUGGCGUAAUGGUAACGCGUUUCCCUCCUAAGGAGACGAUUGCGGGUUCGAGUCCCGUACGGGUUG [U2G G6U C27U A43C C46U A69G A70U C71U]
Second: AUUCCGUUGGCGUAAUGGUAACGCGUUUCCCUCCUAAGGAGACGAUUGCGGGUUCGAGUCCCGUAAGGGGCG [G1A C27U A43C C46U C66A A69G A70G]
The “yeast fitness (ln)” value of the first is lower: -0.418 for the first, -0.189 for the second.

Going from GUUCCAUUGGCGUAAUGGUAACGCGUUUCCCUCCUAAGGAGACGACUGCGGGUUCGAGUCCCGUACGGAUUG [G6A C27U A43C A70U C71U] to GCUCCUUUGGCGUAAUGGUAACGCGUCUCCCUCCUAAGGAGACGACUGCGGGUUCGAGUCCCGUAUGGAGUG [U2C G6U A43C C66U A70G C71U], the “yeast fitness (ln)” value rises from -0.322 to -0.172.

Compared with AUUCCGUUGGCGUAAUGGUAACGCGUCUCCCUCCUAAGGAGACGACUGCGGGUUCGAGUCCCGUACGGGGCG [G1A A43C A69G A70G], GUUCCAUUGGCGUAAUGGUAACGCGUCUCCCUCCUAAGGAGAAGACUGCGGGUUCGAGUCCCGUAUGGGUUG [G6A C66U A69G A70U C71U] is lower in “yeast fitness (ln)” value: -0.11 for the first, -0.447 for the second.

First: AGUCCAUUGGCGUAAUGGUAACGCGUUUCCCUCCUAAGGAGACGAUUGCGGGUUCGAGUCCCGUAUGGGGCG [G1A U2G G6A C27U A43C C46U C66U A69G A70G]
Second: ACUCCGUUGGCGUAAUGGUAACGCGUUUCCCUCCUAAGGAGACGAUUGCGGGUUCGAGUCCCGUAUGGAAUG [G1A U2C C27U A43C C46U C66U C71U]
The “yeast fitness (ln)” value of the first is lower: -0.34 for the first, -0.241 for the second.

Going from ACUCCAUUGGCGUAAUGGUAACGCGUUUCCCUCCUAAGGAGAAGAUUGCGGGUUCGAGUCCCGUAUGGAGCG [G1A U2C G6A C27U C46U C66U A70G] to AUUCCGUUGGCGUAAUGGUAACGCGUCUCCCUCCUAAGGAGAAGACUGCGGGUUCGAGUCCCGUACGGAGUG [G1A A70G C71U], the “yeast fitness (ln)” value rises from -0.0633 to -0.0244.

Going from GGUCCGUUGGCGUAAUGGUAACGCGUUUCCCUCCUAAGGAGAAGAUUGCGGGUUCGAGUCCCGUACGGAAUG [U2G C27U C46U C71U] to AGUCCAUUGGCGUAAUGGUAACGCGUUUCCCUCCUAAGGAGAAGAUUGCGGGUUCGAGUCCCGUAUGGGGUG [G1A U2G G6A C27U C46U C66U A69G A70G C71U], the “yeast fitness (ln)” value falls from -0.099 to -0.407.

First: GGUCCUUUGGCGUAAUGGUAACGCGUCUCCCUCCUAAGGAGAAGACUGCGGGUUCGAGUCCCGUAUGGAUUG [U2G G6U C66U A70U C71U]
Second: GGUCCAUUGGCGUAAUGGUAACGCGUCUCCCUCCUAAGGAGAAGACUGCGGGUUCGAGUCCCGUAUGGGGCG [U2G G6A C66U A69G A70G]
The “yeast fitness (ln)” value of the first is higher: -0.303 for the first, -0.448 for the second.

First: AGUCCGUUGGCGUAAUGGUAACGCGUUUCCCUCCUAAGGAGACGAUUGCGGGUUCGAGUCCCGUACGGGGCG [G1A U2G C27U A43C C46U A69G A70G]
Second: GCUCCUUUGGCGUAAUGGUAACGCGUCUCCCUCCUAAGGAGAAGACUGCGGGUUCGAGUCCCGUAUGGGUCG [U2C G6U C66U A69G A70U]
The “yeast fitness (ln)” value of the first is lower: -0.22 for the first, -0.179 for the second.

First: GGUCCAUUGGCGUAAUGGUAACGCGUUUCCCUCCUAAGGAGACGAUUGCGGGUUCGAGUCCCGUAAGGGUUG [U2G G6A C27U A43C C46U C66A A69G A70U C71U]
Second: ACUCCUUUGGCGUAAUGGUAACGCGUCUCCCUCCUAAGGAGACGACUGCGGGUUCGAGUCCCGUAUGGAGUG [G1A U2C G6U A43C C66U A70G C71U]
The “yeast fitness (ln)” value of the first is lower: -0.65 for the first, -0.335 for the second.

Going from GGUCCUUUGGCGUAAUGGUAACGCGUCUCCCUCCUAAGGAGAAGAUUGCGGGUUCGAGUCCCGUAUGGGGUG [U2G G6U C46U C66U A69G A70G C71U] to ACUCCAUUGGCGUAAUGGUAACGCGUCUCCCUCCUAAGGAGACGACUGCGGGUUCGAGUCCCGUAUGGAUCG [G1A U2C G6A A43C C66U A70U], the “yeast fitness (ln)” value rises from -0.231 to -0.083.

First: GCUCCGUUGGCGUAAUGGUAACGCGUCUCCCUCCUAAGGAGACGACUGCGGGUUCGAGUCCCGUAAGGGGCG [U2C A43C C66A A69G A70G]
Second: GGUCCAUUGGCGUAAUGGUAACGCGUUUCCCUCCUAAGGAGACGAUUGCGGGUUCGAGUCCCGUAUGGAUCG [U2G G6A C27U A43C C46U C66U A70U]
The “yeast fitness (ln)” value of the first is lower: -0.186 for the first, -0.0122 for the second.

Compared with AGUCCGUUGGCGUAAUGGUAACGCGUCUCCCUCCUAAGGAGAAGAUUGCGGGUUCGAGUCCCGUACGGGACG [G1A U2G C46U A69G], GGUCCGUUGGCGUAAUGGUAACGCGUCUCCCUCCUAAGGAGACGAUUGCGGGUUCGAGUCCCGUAUGGGGCG [U2G A43C C46U C66U A69G A70G] is lower in “yeast fitness (ln)” value: -0.13 for the first, -0.173 for the second.

Compared with GCUCCAUUGGCGUAAUGGUAACGCGUUUCCCUCCUAAGGAGACGACUGCGGGUUCGAGUCCCGUAUGGGGUG [U2C G6A C27U A43C C66U A69G A70G C71U], GCUCCUUUGGCGUAAUGGUAACGCGUUUCCCUCCUAAGGAGAAGAUUGCGGGUUCGAGUCCCGUACGGAGCG [U2C G6U C27U C46U A70G] is higher in “yeast fitness (ln)” value: -0.293 for the first, -0.0953 for the second.

Going from GUUCCGUUGGCGUAAUGGUAACGCGUCUCCCUCCUAAGGAGAAGACUGCGGGUUCGAGUCCCGUAUGGAGCG [C66U A70G] to GUUCCUUUGGCGUAAUGGUAACGCGUCUCCCUCCUAAGGAGAAGACUGCGGGUUCGAGUCCCGUAUGGAUCG [G6U C66U A70U], the “yeast fitness (ln)” value falls from -0.0949 to -0.122.

Going from AUUCCUUUGGCGUAAUGGUAACGCGUUUCCCUCCUAAGGAGAAGACUGCGGGUUCGAGUCCCGUAAGGGGUG [G1A G6U C27U C66A A69G A70G C71U] to AGUCCAUUGGCGUAAUGGUAACGCGUUUCCCUCCUAAGGAGAAGACUGCGGGUUCGAGUCCCGUAUGGAUCG [G1A U2G G6A C27U C66U A70U], the “yeast fitness (ln)” value rises from -0.31 to -0.234.
